From PubChem
Runt-SMMHC FRET = blocks binding of human RUNX1 Runt domain to CBFb-SMMHC | inhibition, % at 20 µM | 220,000 compounds, 0.74% hits | Cerulean-Runt/Venus-CBFb-SMMHC FRET ratio 530/480, 1 h | AID 1434;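 active = mean inhibition across duplicate retests at 20 µM reaching about 50%, limit read from the data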;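 note: 0% = DMSO wells and 100% = wells with excess untagged CBFb-SMMHC; inhibitors lower the FRET ratio by blocking Runt binding to CBFb-SMMHC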
Hck Nef HTS = blocks Nef-activated human Hck kinase. P08631. Recombinant Hck-YEEI plus Nef, Z-Lyte FRET kinase assay. inhibition, % at 20 µM. 220,000 compounds, 0.68% hits. AID 463187;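 active = Hck-Nef kinase inhibition above about 50%, limit read from the data; inactive = inhibition below that limit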;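 note: 0% = DMSO with Hck plus Nef and 100% = Hck alone without Nef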
Target sequence (P08631 whole entry, looked up): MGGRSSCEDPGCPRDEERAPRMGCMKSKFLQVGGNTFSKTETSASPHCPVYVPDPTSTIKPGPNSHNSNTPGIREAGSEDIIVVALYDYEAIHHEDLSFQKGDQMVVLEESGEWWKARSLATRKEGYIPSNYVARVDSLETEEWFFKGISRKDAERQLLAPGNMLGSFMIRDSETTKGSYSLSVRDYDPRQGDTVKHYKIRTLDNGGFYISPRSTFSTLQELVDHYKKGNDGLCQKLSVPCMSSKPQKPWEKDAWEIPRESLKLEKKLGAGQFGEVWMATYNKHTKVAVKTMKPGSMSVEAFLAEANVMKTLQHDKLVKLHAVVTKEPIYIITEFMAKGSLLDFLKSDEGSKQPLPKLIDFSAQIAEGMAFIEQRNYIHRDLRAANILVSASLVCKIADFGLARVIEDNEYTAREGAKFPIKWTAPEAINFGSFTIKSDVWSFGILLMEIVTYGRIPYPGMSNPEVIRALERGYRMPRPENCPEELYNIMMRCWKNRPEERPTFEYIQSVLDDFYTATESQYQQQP
Runt-CBFb FRET = Runt domain-CBFb interaction inhibition; Q01196+Q13951; Cerulean-Runt/Venus-CBFb FRET ratio 530/480, 1 h; inhibition, % at 20 µM; 220,000 compounds, 0.46% hits;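 active = inhibition over about 50% at 20 µM in the single-dose screen, limit read from the data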;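 note: 0% = DMSO wells and 100% = excess unlabeled CBFb competitor control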
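Reagent – Venus-CBFb binding partner, 100 nM · Assay system – Cerulean-tagged RUNX1 Runt domain (FRET donor) fusion protein · Input – 100 nM per protein · Incubation – two 1 h room-temperature incubations shielded from light · Measured by – FRET fluorescence · Medium – Tris buffer pH 7.5 with salts and BSA · Benchmarks – unlabeled CBFb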
RanGTP-Impb inh = disruptors of Ran-importin-beta complex formation – biochemical, FRET, CFP-Ran, YFP-importin-beta, homogeneous, primary screen. cell-free CFP-Ran/YFP-importin-beta FRET ratio. inhibition, % (concentration not given with the values). 300,000 compounds, 1.1% hits;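 active = more than half of the replicate wells show a fall in the fluorescence ratio signal beyond about 16%, limit read from the data, passing the limit was not always enough; inconclusive = exactly half of the replicate wells pass the set limit; inactive = fewer than half of replicates pass the limit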;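 note: 0% = DMSO wells and 100% = Ran loaded with GDP instead of GTP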
Numbers without * were called inactive; ? = inconclusive; . = no result shown. Hits are enriched below; roughly 1.8% of the tested compounds scored in any of these assays.

SMILES | Runt-SMMHC FRET | Hck Nef HTS | Runt-CBFb FRET | RanGTP-Impb inh
COC(=O)N1CCc2c(sc(NC(=O)C3COc4ccccc4O3)c2C(N)=O)C1 (configuration not stated) | . | . | . | -1.3
CC(C)N1CCc2c(sc(NC(=O)CCc3ccccc3)c2C(N)=O)C1 | 92.5* | 21.6 | 78.1* | 130.3*
CCn1c(SCC(=O)NCC2CCCO2)nnc1-c1c[nH]c2ccccc12 (configuration not stated) | -2.9 | 6.2 | 3.5 | 4.9
O=S(=O)([N-]c1nc2ccccc2nc1-[n+]1ccccc1)c1ccccc1 | 2.0 | -1.0 | 0.5 | 3.1
CCCCC(=O)Nc1nn(CC(C)C)c2nc3ccccc3cc12 | 41.5 | 3.3 | 21.9 | 29.2*
CN1OCC(S(=O)(=O)c2ccccc2)C1c1ccccc1 (configuration not stated) | -4.0 | 7.8 | 1.3 | 35.3*
Cc1cccn2c(=O)c3cc(C(=O)NCCN4CCOCC4)c(=N)n(CCc4ccccc4)c3nc12 | 41.4 | 61.3* | 11.2 | 185.3*
CCCCN(CC)C(=O)c1cc2cc3ccc(OC)cc3nc2o1 | 2.9 | -1.0 | -5.2 | 58.6*
CC(C)(C)c1ccc(C(=O)NNC(=O)CCc2ccccc2)cc1 | . | . | . | -2.3
CC1(C)CC(=O)C2=C(C1)OC(N)=C(C#N)C2c1ccccc1[N+](=O)[O-] (configuration not stated) | 91.1* | 19.9 | 85.5* | 61.3*
O=C(c1cccs1)N(c1ccc(Br)cc1)C1C=CS(=O)(=O)C1 (configuration not stated) | -1.4 | 15.7 | -0.5 | -1.0
c1ccc(N2N=C(c3cccs3)CC2c2ccco2)cc1 (configuration not stated) | 81.6* | 35.2 | 32.3 | 0.6
COc1ccc(S(=O)(=O)C(C#N)c2nc3ccccc3nc2N2CCC(C)CC2)cc1 (configuration not stated) | -6.5 | . | -1.1 | 27.0*
COC(=O)Cn1c2ccc(C)cc2c2nc3ccccc3nc21 | . | . | . | 19.8*
O=C(O)c1cc2c(ccc3ccccc32)oc1=O | 11.1 | -15.3 | 11.9 | -0.2
Cc1ccccc1NC(=O)CN1C(=O)S/C(=C\c2cccn2-c2cccc(C(=O)O)c2)C1=O | 1.8 | 8.6 | 3.8 | 2.6
CCOC(=O)CN1C(=O)S/C(=C\c2ccc(-c3ccc(C(=O)O)c(Cl)c3)o2)C1=O | . | . | . | 23.0*
CCCCOc1ccc(-c2nnn(C(C)(C)C(=O)OC)n2)cc1 | -4.2 | 0.6 | -2.6 | -1.0
COc1ccc(C2c3ccc(O)cc3Oc3ncn(CC(C)C)c(=N)c32)cc1 (configuration not stated) | 62.4* | -7.5 | 41.4 | 12.6
O=C1CCCC2=C1C(c1ccc(Br)cc1)c1c([nH]c(=S)[nH]c1=O)N2 (configuration not stated) | 68.1* | 0.0 | 46.2 | 2.5
CCCN(CCC)Cc1c(C(=O)N/N=C/CCc2ccccc2)nnn1-c1nonc1N | . | . | . | 0.0
N=c1oc2ccc3ccccc3c2cc1-c1nc(-c2ccccc2)cs1 | 29.1 | 2.1 | 22.3 | 72.6*
N=c1c(S(=O)(=O)c2ccc(Br)cc2)cc2c(=O)n3ccccc3nc2n1Cc1ccccc1 | . | . | . | 0.4
O=S1(=O)N=C(Nc2nncs2)c2ccccc21 | -9.9 | -0.1 | 1.5 | 0.3
Cc1ccc(/C=N/c2sc3c(c2C(N)=O)CCCC3)o1 | 1.9 | 10.8 | 9.2 | 3.1
SMILES | Runt-SMMHC FRET | Hck Nef HTS | Runt-CBFb FRET | RanGTP-Impb inh
Cc1ccccc1-n1c(=O)cc(N2CCCCCC2)[nH]c1=O | 0.4 | -1.8 | . | 144.7*
COc1cc(CNCCNC(=O)c2nonc2N)ccc1OCc1ccc(Cl)cc1 | -1.9 | 17.0 | -0.2 | 1.9
CCOC(=O)c1ccc(N2C=C(C(=O)OC)C(c3cccc(O)c3)C(C(=O)OC)=C2)cc1 | . | . | . | -1.1
N#Cc1ccsc1NC(=O)C1CCN(S(=O)(=O)c2cccs2)CC1 | . | . | . | -3.0
COC(=O)c1cc(-c2ccc(S(=O)(=O)N3CCCCC3)cc2)c(C(F)(F)F)s1 | -3.4 | -2.9 | -2.2 | ?
N=c1oc2ccc3ccccc3c2cc1C(N)=S | 91.5* | 22.7 | 118.1* | 75.5*
CCOC(=O)CCC(=O)Nc1ccccc1C(N)=O | -0.7 | 3.4 | 0.0 | 6.0
COc1ccc(C2c3ccc(O)cc3Oc3ncn(CCN4CCOCC4)c(=N)c32)cc1 (configuration not stated) | 12.4 | 22.3 | 8.1 | 1.7
Nc1ccc(O)c(-c2nc3ccccc3s2)c1 | 28.1 | 6.0 | 7.6 | 24.8*
CN(CC(=O)Nc1ccccc1C(F)(F)F)C(=O)Cc1ccc(S(=O)(=O)N2CCOCC2)s1 | . | . | . | -0.9
COc1cc(/C=C(\C#N)c2nc(-c3cc4ccccc4oc3=O)cs2)ccc1O | -42.3 | -1.3 | -24.1 | -5.0
Cn1nnnc1SCC(=O)Nc1ccc2c(c1)OCO2 | -1.1 | -26.0 | -0.3 | -0.6
CC(C)(C)c1csc(NC(=O)c2cccs2)n1 | 0.4 | 2.8 | -1.6 | ?
Cc1c(N=Cc2ccco2)c(=O)n(-c2ccccc2)n1C | -5.0 | 2.2 | -1.0 | 1.3
CCCCN(C)CC(O)Cn1cc(/C=C/C(=O)c2ccc(OCC)cc2)c2ccccc21 (configuration not stated) | . | . | . | 24.7*
CC(C)N1C(=O)S/C(=C\c2ccc(-c3ccc(Cl)c(C(=O)O)c3)o2)C1=O | . | . | . | 26.3*
CCOC(=O)C1(Cc2cccc(OC)c2)CCN(Cc2cccc(OC)c2OC)CC1 | 2.7 | 7.1 | 0.4 | 12.3
CCSc1nc2c(c(=O)[nH]1)C(c1ccc(C)cc1)C1=C(CCCC1=O)N2 (configuration not stated) | 0.5 | 25.5 | -2.6 | 0.4
CCN(CC)c1ccc2cc(-c3nc(-c4ccc(OC)cc4)cs3)c(=O)oc2c1 | 61.6* | -9.8 | 19.7 | .
CCNC(=O)/C(C#N)=C/c1c(N2CC(C)OC(C)C2)nc2ccccn2c1=O (configuration not stated) | 77.2* | 2.6 | 104.1* | -0.1
CCN1/C(=C/C=C/c2sc3ccccc3[n+]2CC)Sc2ccccc21 | . | . | . | 25.8*
CCCCOc1ccccc1C(=O)NCC(=O)O | 2.4 | -3.4 | 0.1 | 8.9
CCCCOc1ccc(N(CC(=O)NCCOC)C(=O)CCC(=O)Nc2ccccn2)cc1 | . | . | . | 0.1
O=C(COC(=O)c1ccc(O)cc1)Nc1ccccc1[N+](=O)[O-] | 0.8 | 20.3 | -0.5 | ?
CN(C)Cc1c(O)ccc2cc(-c3nc4ccccc4n3C)c(=O)oc12 | . | . | . | 132.4*
SMILES | Runt-SMMHC FRET | Hck Nef HTS | Runt-CBFb FRET | RanGTP-Impb inh
COc1ccc(/C=C2\OC(=O)c3c(OC)cccc32)cc1OC | -15.6 | 5.9 | 5.2 | 38.8*
Cc1ccc(C2C3=C(CCCC3=O)Nc3[nH]c(=S)[nH]c(=O)c32)cc1 (configuration not stated) | 60.1* | -25.1 | 48.0 | 2.8
Cc1nc(-c2nc(-c3c(C(=O)NNC(=O)c4ccc(Cl)cc4)noc3C)cs2)cs1 | -2.8 | 12.6 | 0.4 | 16.8*
Cc1ccc(NC(=O)CN2C(=O)S/C(=C\c3cccn3-c3cccc(C(=O)O)c3)C2=O)cc1C | -14.6 | 50.3* | 5.6 | -1.6
Cc1cc(O)ccc1Nc1nc2ccccc2nc1Nc1ccc(O)cc1C | . | 0.7 | 38.2 | 37.3*
CSc1nnc(-c2cc(Br)ccc2N=Cc2c(C)[nH]n(-c3ccccc3)c2=O)c(=O)[nH]1 | -1.6 | 21.6 | 5.1 | 0.4
Cn1c(=O)c(/C=C/c2ccccc2)nc2ccccc21 | 98.8* | 7.1 | 26.0 | 52.9*
Cc1onc(-c2c(Cl)cccc2Cl)c1COC(=O)c1ccc(Cl)cc1 | -1.4 | -2.3 | -0.1 | 0.3
